In the library only some 2.9% were active in any assay of this set; here they are far more common.
HIV Env fusion – inhibitors of HIV-1 Env-driven cell-cell fusion, primary screen, HeLa-JRFL effector, CEM21 target cells, luciferase | inhibition, % at 12.3 µM | hit rate 1.1% among 360,000;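 active means mean replicate inhibition score of at least 50 and every replicate individually at or above 50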;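 further: 0% = plate neutral controls and 100% = maraviroc near 300 nM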
PAX8 reporter – inhibitors of PAX8-driven TPO luciferase reporter, primary screen, RMG-I cells, single concentration; SteadyGlo, 24 h; inhibition, % at 12.6 µM; hit rate 1.2% among 360,000; AID 652154, 2013;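 active means mean replicate inhibition at least 60% with every replicate also reaching 60%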;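 further: luciferase light reporting Pax8 driven TPO promoter activity; plate controls were median of neutral control wells for no effect and mitoxantrone controls for full effect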
dFosB act – activators of delta FosB homodimer, primary screen, biochemical, fluorescence polarization, TAMRA-CDK5 oligo, single point; hit rate 0.99% among 340,000; Protein FosB (Mus musculus), P13346; activation, % at 25 µM; purified delta FosB; percent of positive-control signal above neutral wells;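 active means mean activation above about 17%, with every replicate also reaching it, limit read from the data, passing the limit was not always enough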
Target sequence (P13346 whole entry, looked up): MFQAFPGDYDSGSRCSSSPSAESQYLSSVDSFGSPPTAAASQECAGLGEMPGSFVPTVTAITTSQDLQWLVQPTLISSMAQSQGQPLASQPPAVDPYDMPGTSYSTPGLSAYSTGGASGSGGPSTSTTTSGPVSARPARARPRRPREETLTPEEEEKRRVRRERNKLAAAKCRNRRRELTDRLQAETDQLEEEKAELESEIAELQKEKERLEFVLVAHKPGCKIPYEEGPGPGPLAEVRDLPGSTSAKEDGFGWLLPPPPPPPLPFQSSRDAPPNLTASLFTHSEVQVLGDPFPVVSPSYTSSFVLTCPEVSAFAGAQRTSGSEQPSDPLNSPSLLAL
CDK5 inh – inhibitors of human CDK5/p35 kinase, primary screen, biochemical, single concentration; Cyclin-dependent kinase 5 (Homo sapiens) + Cyclin-dependent kinase 5 activator 1 (Homo …; Recombinant CDK5/p35, ADP-Glo luminescence, 60 min; inhibition, % at 10 µM; hit rate 0.01% among 330,000;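 active means highest replicate inhibition of at least 50% and at least 75% of replicates reaching 50%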;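 further: plate controls were DMSO neutral control for no effect and GW8510 at 10 µM for full effect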
Cneo AK release – Cryptococcus neoformans cell lysis inducers, primary screen, AK release luminescence, single concentration; hit rate 0.2% among 360,000; lysis activity, % at 15 µM; C. neoformans lysis, adenylate kinase release luminescence, 4 h; normalised: neutral wells 0, clomiphene wells 100; AID 651654, 2012;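 active means mean lysis activity across replicates of at least 80%, whatever share of replicates individually reach that level; inactive means mean lysis activity below 80%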
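Material – Cryptococcus neoformans yeast cells · Quantity – 5 × 10^6 yeast cells/mL · Buffer or medium – YPD medium · Compound – single dose · Timing – 4 h static compound exposure, 37 °C, read 1 h post-reagent · Signal – adenylate kinase release luminescence · Read-out basis – lysis from increased AK signal · Benchmarks – Clomiphene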
INS-1E GSIS act – GLuc luminescence reporter in INS-1E cells, primary screen for activators of glucose-dependent secretion of insulin | INS-1E GLuc reporter insulin secretion, 2-3 h | activation, % at 16.6 µM | hit rate 0.61% among 370,000;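 active means lowest replicate activation of at least 40%, so every replicate reaches that level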;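 further: 0% = median of neutral control wells and 100% = median of IBMX positive control wells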
The depositor's hits bear a star; ? = inconclusive; · = not tested or not shown; [ ] = remark or other dose.

SMILES | HIV Env fusion | PAX8 reporter | dFosB act | CDK5 inh | Cneo AK release | INS-1E GSIS act
Cc1cc(C)c(C)c(S(=O)(=O)N2CCN(CC(=O)Nc3ccc([N+](=O)[O-])cc3)CC2)c1C | 10 | 20 | -4 | -2 | · | 122*
COc1ccc(NC(=O)c2ccc(S(=O)(=O)N(C)c3ccccc3)cc2)cc1S(=O)(=O)N1CCOCC1 | 27 | 38 | · | · | -3 | ·
O=C(NCC1(O)CCCCC1)C1CCC(=O)N(Cc2ccccc2F)C1 (configuration not stated) | -4 | · | 1 | -3 | 2 | 54*
NS(=O)(=O)c1ccc(NC(=O)c2ccc(CNS(=O)(=O)c3cc(C(F)(F)F)ccc3Cl)cc2)cc1 | 21 | 7 | 108* | 1 | -1 | ·
COc1cc(Nc2ncc3c(n2)CCN(C(=O)Nc2ccc(C(C)C)cc2)C3)cc(OC)c1OC | ? | 65* | · | · | 1 | -7
Cc1cc2c3c(c1)C1(C(=O)N3C(C)(C)CC2C)C(C#N)=C(N)OC2=C1C(=O)CC(C)(C)C2 (configuration not stated) | · | · | 1 | 0 | -1 | ·
COCCNc1c2c(nc3ccccc13)CCC2 | -5 | 12 | -9 | 0 | 0 | 22
O=S(=O)(c1ccc2c(c1)C(=NO)c1cc(S(=O)(=O)N3CCCCC3)ccc1-2)N1CCCCC1 | 126* | 109* | -6 | -1 | 10 | ·
N#CCCN(C(=O)CN1CCN(S(=O)(=O)c2ccc(Cl)s2)CC1)c1ccc(F)cc1 | 62* | 1 | -6 | 0 | -2 | -10
COc1ccc(COc2cc(-c3cccc(OC)c3)nc3ccc(NC(=O)c4ccc(OC)cc4)cc23)cc1 | -9 | 78* | ? | -1 | -4 | -8
CC(=O)Nc1ccc2c(c1)C(=O)N(C)[C@@H]1CC[C@H](CC(=O)NCCCN3CCOCC3)O[C@H]1CO2 | 18[16.7 µM] | -5 | · | · | 3 | -2
C/C=C/c1ccc2c(c1)O[C@H](CN(C)C(=O)NC(C)C)[C@H](C)CN([C@@H](C)CO)S2(=O)=O | 37[16.7 µM] | · | · | · | -1 | 6
Cc1noc(C)c1S(=O)(=O)Nc1ccc2c(c1)C(=O)N([C@@H](C)CO)C[C@H](C)[C@@H](CN(C)Cc1ccc3c(c1)OCO3)OCCCC[C@@H](C)O2 | -38[16.7 µM] | -13 | · | · | 101* | -12
COc1ccc(-c2ccc(CN3C(C(C)C)C(=O)N(Cc4cn(CCC5OCCCO5)nn4)CCS3(=O)=O)cc2)cn1 (configuration not stated) | -15 | -8 | · | · | -5 | -33
CC(C)NC[C@@H]1[C@@H](c2ccc(C3=CCCCC3)cc2)[C@@H](CO)N1C(=O)CC1CC1 | · | · | · | · | · | -2
O=C1CCc2cc(S(=O)(=O)N3CCN(c4ccc(F)cc4)CC3)cc3c2N1CC3 | · | -19 | 0 | 0 | · | 47*
CO[C@H]1CN(C)C(=O)c2cc(NC(C)=O)ccc2OC[C@@H](C)N(CCC(F)(F)F)C[C@H]1C | 11[16.7 µM] | -8 | · | · | -2 | 10
Cc1ccc2[nH]c(=O)c(CN(CCN3CCOCC3)C(=O)Nc3ccc(F)cc3)cc2c1 | · | · | -12 | 2 | 0 | ·
CCN1CCN(CCNC(=O)c2ccc(/C=C3/Sc4ccccc4N(Cc4cccc(Cl)c4)C3=O)cc2)CC1 | 5 | 7 | -413 | 0 | · | 37
CCC(=O)N(C)C[C@@H]1Oc2ncc(Br)cc2C(=O)N([C@@H](C)CO)C[C@@H]1C | 9[16.7 µM] | · | · | · | -4 | 17
CCOC(=O)[C@H]1[C@H]2COc3ccc(OC)cc3[C@@H]2N2C(=O)CN(Cc3ccc(F)cc3)C(=O)[C@@]12C | -37 | 5 | -1 | 1 | 2 | ·
